Laboratory results as given in ChEMBL document CHEMBL1275278, “Synthesis and pharmacological evaluation of clubbed isopropylthiazole derived triazolothiadiazoles, triazolothiadiazines and mannich bases as potential antimicrobial and antitubercular agents” (Eur J Med Chem, 2010).
≈ marks a conversion by molar mass, not a printed value.

Experiments:
Klebsiella pneumoniae = assay: Antibacterial activity against Klebsiella pneumoniae ATCC 10031 after 24 hrs by broth microdilution method; type: functional; conditions: ATCC 10031, 24 h
Summary of the method: (§1)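 Broth dilution in Mueller-Hinton broth. Tubes inoculated at 10⁵ cfu/mL and incubated 37 °C for 24 h. MIC taken as lowest concentration completely inhibiting growth. Media and media-plus-DMSO growth controls; ciprofloxacin and norfloxacin as reference standards.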

Aspergillus niger = assay: Antifungal activity against Aspergillus niger ATCC 6275 after 24 hrs by broth microdilution method; type: functional; conditions: ATCC 6275, 24 h
Candida tropicalis = assay: Antifungal activity against Candida tropicalis ATCC 1369 after 24 hrs by broth microdilution method; type: functional; conditions: ATCC 1369, 24 h
Staphylococcus aureus = assay: Antibacterial activity against Staphylococcus aureus ATCC 11632 after 24 hrs by broth microdilution method; type: functional; conditions: ATCC 11632, 24 h; summary of the method: as §1
Escherichia coli = assay: Antibacterial activity against Escherichia coli ATCC 10536 after 24 hrs by broth microdilution method; type: functional; conditions: ATCC 10536, 24 h; summary of the method: as §1
Enterococcus faecalis = assay: Antibacterial activity against Streptococcus faecalis ATCC 14506 after 24 hrs by broth microdilution method; type: functional; conditions: ATCC 14506, 24 h; summary of the method: as §1
[1] = tested on: Mycobacterium tuberculosis; assay: Antimycobacterial activity against Mycobacterium tuberculosis H37Rv after 21 days by broth dilution assay; type: functional; conditions: 504 h
Summary of the method: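 Frozen culture in Middlebrook 7H9 broth with 10% albumin-dextrose-catalase and 0.2% glycerol, thawed and diluted in broth to 10⁵ cfu/mL. Compounds dissolved in DMSO, twofold diluted in broth; final DMSO 1.3%. Tubes inoculated, incubated at 37 °C. Growth compared visually against drug-free and drug- and inoculum-free controls and isoniazid. MIC = lowest concentration inhibiting ≥99% of the starting bacterial population.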

Saccharomyces cerevisiae = assay: Antifungal activity against Saccharomyces cerevisiae ATCC 9763 after 24 hrs by broth microdilution method; type: functional; conditions: ATCC 9763, 24 h
Bacillus subtilis = assay: Antibacterial activity against Bacillus subtilis ATCC 60511 after 24 hrs by broth microdilution method; type: functional; conditions: ATCC 60511, 24 h; summary of the method: as §1
A549 = assay: Cytotoxicity against human A549 cells assessed as cell viability at 250 uM by MTT assay; type: cell-based; conditions: a549, 250 µM
Summary of the method: (§2)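 A549 lung adenocarcinoma cells grown with fetal bovine serum. Compounds held as 10 mM DMSO stocks at −20 °C and diluted in culture medium before treatment (50–250 µM). Viability read by MTT assay against untreated cells and DMSO vehicle control. Two experiments, each with triplicate readings.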

Pseudomonas aeruginosa = assay: Antibacterial activity against Pseudomonas aeruginosa ATCC 10145 after 24 hrs by broth microdilution method; type: functional; conditions: ATCC 10145, 24 h; summary of the method: as §1
[2] = Cytotoxicity against human A549 cells assessed as cell viability at 250 uM by MTT assay relative to control; type: cell-based; conditions: read-out: Activity; summary of the method: as §2

| SMILES | MIC (Klebsiella pneumoniae) [µg/mL] | MIC (Aspergillus niger) [µg/mL] | MIC (Candida tropicalis) [µg/mL] | MIC (Staphylococcus aureus) [µg/mL] | MIC (Escherichia coli) [µg/mL] | MIC (Enterococcus faecalis) [µg/mL] | MIC [1] [µg/mL] | MIC (Saccharomyces cerevisiae) [µg/mL] | MIC (Bacillus subtilis) [µg/mL] | Activity (A549) | MIC (Pseudomonas aeruginosa) [µg/mL] | viability at 250 µM [2] [%] |
| --- | --- | --- | --- | --- | --- | --- | --- | --- | --- | --- | --- | --- |
| CC(C)c1csc(-c2nnc3n2NC(c2ccc(F)cc2F)S3)n1 (centres undefined) | 31.2 (≈ 85.5 µM) | 31.2 (≈ 85.5 µM) | 125 (≈ 342 µM) | 8 (≈ 21.9 µM) | 16 (≈ 43.8 µM) | 4 (≈ 10.9 µM) | 4 (≈ 10.9 µM) | 62.5 (≈ 171 µM) | 4 (≈ 10.9 µM) | Toxic | 16 (≈ 43.8 µM) |  |
| CC(C)c1csc(-c2nn(CN3CCN(C)CC3)c(=S)n2/N=C/c2ccc(N(C)C)cc2)n1 | 4 (≈ 8.25 µM) | 8 (≈ 16.5 µM) | 31.2 (≈ 64.5 µM) | 31.2 (≈ 64.5 µM) | 16 (≈ 33 µM) | 4 (≈ 8.25 µM) | 4 (≈ 8.25 µM) | 16 (≈ 33 µM) | 8 (≈ 16.5 µM) |  | 31.2 (≈ 64.5 µM) | 50 |
| COc1cc(/C=N/n2c(-c3nc(C(C)C)cs3)nn(CN3CCN(C)CC3)c2=S)cc(OC)c1OC | 16 (≈ 30.1 µM) | 16 (≈ 30.1 µM) | 62.5 (≈ 118 µM) | 16 (≈ 30.1 µM) | 8 (≈ 15 µM) | 8 (≈ 15 µM) | 8 (≈ 15 µM) | 125 (≈ 235 µM) | 4 (≈ 7.52 µM) |  | 31.2 (≈ 58.8 µM) | 50 |
| COc1ccc(C2=Nn3c(nnc3-c3nc(C(C)C)cs3)SC2)cc1 | 16 (≈ 43.1 µM) | 16 (≈ 43.1 µM) | 31.2 (≈ 84.1 µM) | 8 (≈ 21.5 µM) | 16 (≈ 43.1 µM) | 4 (≈ 10.8 µM) | 4 (≈ 10.8 µM) | 16 (≈ 43.1 µM) | 8 (≈ 21.5 µM) |  | 8 (≈ 21.5 µM) | 50 |
